Experimental data from ChEMBL document CHEMBL4513216, “Probing the Open Global Health Chemical Diversity Library for Multistage-Active Starting Points for Next-Generation Antimalarials” (ACS Infect Dis, 2020).

Experiment: Toxicity liver stage against HepG2, at 10uM
Type: cell-based
Set-up: test concentration 10 uM, cell line HepG2-A16-CD81EGFP
Details: human, HepG2-A16-CD81EGFP cells; read-out: INHIBITION
Procedure, shortened: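 Uninfected HepG2-A16-CD81EGFP cells, 3 × 10^3 per well, 1536-well, plated on prespotted compound at 10 μM final, parasite-free screening media added to match infected plates; puromycin 10 μM positive, DMSO 0.5% negative; run in parallel with 48 h PbLuc assay at 37 °C, 5% CO2; viability by CellTiter-Glo luminescence, normalized to controls.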

Row | Compound | cytotoxicity at 10 µM [%]
1 | Cc1ccc(Oc2ncccc2CNC2Cc3ccccc3C2)cn1 | -2.19
2 | CC(C)C(=O)N1CCCC(c2ncncc2-c2ccncc2)C1 (configuration not stated) | -6.62
3 | CC(C)Nc1nc2c(c(NC3CC3)n1)CN(C(=O)c1ccncc1)CC2 | -2.29
4 | c1ccc(-c2nnc3sc(CCN4CCCC4)nn23)cc1 | 6.04
5 | Cc1nnc2n1CCN(CCOc1cccc(C#N)c1)C2 | -7.88
6 | COc1ccc(CN(Cc2cn(C)nc2C)CC2CCCO2)c(OC)c1 (configuration not stated) | -7.3
7 | Cc1cc(C)n(CC2CN(Cc3cccc(C#N)c3)CCO2)n1 (configuration not stated) | -3.46
8 | CCC(C(=O)N1CCCSCC1)N1CCCC1=O (configuration not stated) | 6.27
9 | COc1c(F)cc(NC(=O)N2CCC(CSC)C2)cc1F (configuration not stated) | 10.2
10 | C=C(C)CN(c1cn[nH]c1)S(=O)(=O)c1cccc(C#N)c1 | 3.84
11 | Cc1cc(-c2cnn(C)c2)ccc1OCC(N)=O | 2.74
12 | CC(C)CC(=O)N1CCC2(CC1)NC(=O)[C@H]1CN(C(=O)N(C)C)C[C@H]12 | -1.74
13 | CN(C)c1nccc(C2CCCCN2Cc2cnn3cccnc23)n1 (configuration not stated) | 10.5
14 | Cc1cc(C)nc(C2CCN(C(=O)c3cncnc3C)C2)n1 (configuration not stated) | 5.16
15 | CC(C(=O)NCC(C)(C)c1ccc2c(c1)OCCO2)n1cncn1 (configuration not stated) | 13.8
16 | CC(C)n1c2ccccc2c2c1cc(C(=O)N(C)C)n2C | -85.4
17 | CN(Cc1cc(C2CC2)[nH]n1)C(=O)C(c1cccnc1)N1CCCC1 (configuration not stated) | -48.1
18 | Cc1cc(C(=O)NCC2OCCc3cn(CC4CC4)nc32)c(C)[nH]1 (configuration not stated) | 3.42
19 | CCC(CNC(=O)c1ccc(C(N)=O)cc1)Oc1cccc(F)c1 (configuration not stated) | -39.5
20 | COC1CCC(N(C)c2ccnc(N(C)C)n2)CC1 (configuration not stated) | -13.6
21 | N#CC(NC(=O)CCCOc1cccnc1)c1ccccc1Cl (configuration not stated) | 4.26
22 | Cc1c(CN2CCOCC2)c(O)n(CCO)c(=O)c1C#N | -2.78
23 | Cn1cnnc1SC1CCc2ccccc2NC1=O (configuration not stated) | -0.373

Row | Compound | cytotoxicity at 10 µM [%]
24 | CC(C)OCCCN(CC(=O)N1CCNCC1)C(=O)c1cccc(Cl)c1 | 10.3
25 | O=C(CCN1CCOCC1)N1CCC(Cc2ccc(CO)cc2)C1 (configuration not stated) | -9.47
26 | CCc1nsc(N2CCN(CC(=O)NCc3cccnc3)CC2)n1 | -4.52
27 | CN1CC(NC(=O)Nc2cnn(-c3ccccc3Cl)c2)CCC1=O (configuration not stated) | -1.54
28 | CCS(=O)(=O)N1CCC2(CC1)CN(C(=O)N(C)C)Cc1ccccc12 | 2.67
29 | Cc1cccc2[nH]c(C3CCCN3Cc3ccc(CO)o3)nc12 (configuration not stated) | 10.3
30 | CS(=O)(=O)NCC1CCCN(Cc2ccc(F)c3cccnc23)C1 (configuration not stated) | -12.6
31 | Cc1occc1C(=O)N1CCC2(CCC(=O)N(CC(N)=O)C2)CC1 | -9.32
32 | O=C(NCc1cc[nH]n1)N1CCC(Oc2ccccc2Cl)CC1 | 8.16
33 | Cn1cc(C(=O)CC2CCCN2C(=O)c2ccc(Cl)o2)cn1 (configuration not stated) | -4.57
34 | CC(C)N1CC2(CCCN(c3ccccn3)C2)CCC1=O (configuration not stated) | -0.608
35 | Cc1cc(=O)[nH]c(NCCNC(=O)c2ccccc2N2CCCC2)n1 | 0.998
36 | CC(=O)N1CCCc2sc(C(=O)NC3CC3)nc21 | -132
37 | CC(C)N1CCC(c2cc(C(F)(F)F)n3ccnc3n2)CC1 | -16.2
38 | CN(Cc1ccco1)C(=O)C1=NN(C)C(=O)CC1 | -144
39 | CC(=O)N(Cc1noc(C2CC2)n1)C1CCN(Cc2ccccc2)C1 (configuration not stated) | -5.59
40 | Cc1ccccc1OC(C(=O)N1CCC2(CC1)CN(C)C(=O)O2)C(C)C (configuration not stated) | -52.4
41 | CCn1cc(CN2CCCn3nc(CNC(=O)C4CCC4)cc3C2)cn1 | -11.6
42 | CN(C(=O)NCCCNc1ccccn1)C1CCS(=O)(=O)C1 (configuration not stated) | 4.67
43 | CCN1CCC(NC(=O)CN2CCc3c(ncn3C)C2)CC1 | 1.85
44 | Cc1noc(C)c1-c1cncc(C2CCCN2Cc2cc[nH]n2)n1 (configuration not stated) | 13
45 | CC(C)N(C)CC(=O)NCc1ccccc1N1CCN(C)CC1 | -7.85
46 | OCCN1CCC(Cc2nccs2)CC1 | 5.97

Row | Compound | cytotoxicity at 10 µM [%]
47 | COc1ccc(-c2n[nH]c(C)c2CC(=O)N2CCOCC2)cc1 | -14.2
48 | CC(C)N1CCC(NC(=O)NC2CCOc3ccc(Br)cc32)CC1 (configuration not stated) | -6.64
49 | CNS(=O)(=O)c1ccc(C(=O)N2CCCC2c2ccccc2)o1 (configuration not stated) | -7.67
50 | CCC(=O)Nc1cc(Br)cn(C)c1=O | -1.34
51 | CN1N=C(C(=O)N2CCCC(CCc3ccccc3F)C2)CCC1=O (configuration not stated) | -6.67
52 | O=c1c2cnc(N3CCCC3)nc2ccn1-c1cccc(F)c1 | 3.36
53 | CCn1nc(C)c2nnn(CC(=O)Nc3cccc(F)c3)c(=O)c21 | 8.44
54 | CC(C)(C)NC(=O)c1ccn(COc2ccccc2Cl)n1 | 10.7
55 | Cc1cc(=O)n2ncnc2n1CC(O)c1ccc(F)cc1F (configuration not stated) | -1.2
56 | COCc1c(C(=O)N2CCCC(C(=O)c3ccccc3)C2)noc1C (configuration not stated) | -2.54
57 | CCc1noc(CN2CCCC(Cn3nc(C)nc3C)C2)n1 (configuration not stated) | -6.31
58 | Cc1cccc(C2(NC(=O)CCCn3cncn3)CCCC2)c1 | 15
59 | CS(=O)(=O)N1CCCC12CCN(Cc1nccs1)CC2 | 8.1
60 | Cc1nc(CN(CCS(C)(=O)=O)C(C)(C)C)no1 | -1.86
61 | O=C(NC1CCCOc2cc(Cl)ccc21)c1ccc(=O)[nH]n1 (configuration not stated) | 1.5
62 | N#Cc1cc2c(nc1O)CCCCC2 | -6.88
63 | CN1CCC(Cc2cc(Nc3ncccn3)ncn2)CC1 | 1.05
64 | CCN(CC)CC1CN(Cc2c(C)noc2C)Cc2nccn2C1 (configuration not stated) | 2.37
65 | CC(C)(C)CC(=O)NS(=O)(=O)c1ccc(F)cc1C(F)(F)F | -4.3
66 | CC(C)c1ccc(OCCC(=O)N2CCCN(C(N)=O)CC2)cc1 | -15.5
67 | CN1CCC2(CC1)CN(C(=O)c1cnccn1)Cc1ccccc12 | -82.2
68 | CCCn1cc(-c2ccnc(NC3CCCc4ccccc43)n2)c(C)n1 (configuration not stated) | 81.4
69 | COc1ccc(-n2ccc(C(=O)NCCN3CCCCC3)n2)cc1 | -2.87

Row | Compound | cytotoxicity at 10 µM [%]
70 | NC(=O)Cc1csc(NC(=O)C2CSCCC(=O)N2)n1 (configuration not stated) | 0.722
71 | COc1cc(N2CCC(c3nccn3Cc3ccccn3)CC2)ncn1 | -14.2
72 | O=C(NCC1CC[C@@H]2[C@@H]1OCCN2Cc1cccs1)c1ccco1 (some centres not stated) | 3.23
73 | CCC(CCNC(=O)c1cc(C2CC2)nc2c1cnn2C)n1cccn1 (configuration not stated) | 2.04
74 | COc1cccc(C(=O)Nc2n[nH]c(C3CCCO3)n2)c1 (configuration not stated) | 6
75 | CCCN1CCC(CC(=O)N2CC(C)(C)[C@@](C)(O)C2)CC1 | 2.65
76 | CCn1cc(CN2CCCN(C(=O)CCSC)CC2)cn1 | -1.11
77 | COCC1CN(Cc2sccc2C)Cc2nnn(CC3CC3)c21 (configuration not stated) | 4.35
78 | O=C(c1ccc(Cl)cc1)N1CCc2nc(C(=O)N3CCCC3)sc2CC1 | 8.04
79 | CC(Oc1ccc2c(c1)OCO2)C(=O)N1CCC(N2CCOCC2)CC1 (configuration not stated) | -13.5
80 | CCOCC(=O)N1CCC2(CC1)CN(Cc1cccnc1)C(=O)CO2 | -0.125
81 | CCN1C(=O)[C@H]2CN(CC(C)C)C[C@H]2C12CCN(S(C)(=O)=O)CC2 | 10.3
82 | Cc1nnc(SCCC(=O)N(C)Cc2c(F)cccc2Cl)[nH]1 | 1.69
83 | CC(C)c1noc(Cn2ncc3ccccc3c2=O)n1 | -3.69
84 | CC(=O)N1CCC(Cc2cncc(-c3c(C)n[nH]c3C)n2)C1 (configuration not stated) | -19.4
85 | COc1cc(C)nc(N2CCN(C(=O)CCc3nccs3)CC2)n1 | -15.8
86 | Cc1nn(C)c(N(C)C)c1CNCc1ccc(Cn2cncn2)cc1 | -6.94
87 | CN1CCCCc2c1nc1c(c2N)CCC1 | 8.45
88 | O=C(CC1CCCCC1)N1CCOCC1CO (configuration not stated) | -0.779
89 | O[C@H]1CCN(CCCOc2ccccc2F)C[C@@]12CCCO2 | 1.14
90 | CN(C)C1CCN(C(=O)NCc2ccccc2Cn2cncn2)CC1 | -8.15
91 | CS(=O)(=O)NC[C@]12COC[C@H]1CN(CC1CCCC1)C2 | 1.52
92 | Cc1noc(C(C)N2CCN(Cc3ccco3)CC2)n1 (configuration not stated) | -3.37

Row | Compound | cytotoxicity at 10 µM [%]
93 | O=C(c1nn(-c2ccccc2F)cc1O)N1CCCC1 | -4.99
94 | CN1CCC(N(C)C(=O)c2cnc3c(cnn3C3CCCC3)c2)CC1 | -26.9
95 | Cc1n[nH]cc1CNC1CCN(c2cccc(C(F)(F)F)c2)CC1 | -64.8
96 | Cc1cc(CN(C)C(=O)CNS(=O)(=O)c2cccs2)no1 | -33.4
97 | COc1ccccc1[C@@H]1CN(Cc2c(C)noc2C)C[C@H]1C(=O)O | -9.94
98 | O[C@H]1CN(Cc2ccc3c(c2)OCCO3)CC[C@@]12CCCO2 | -2.92
99 | O=S1(=O)C[C@@H]2[C@H](C1)N(Cc1cccc(O)c1)CCN2CC1CC1 | 1.79
100 | CC(C)c1ccc(S(=O)(=O)N2CSCC2C(=O)NCC(F)(F)F)cc1 (configuration not stated) | -13.3
101 | CC(C)CN1C[C@@H]2C(=O)N(C)C3(CCN(C(=O)C(C)C)CC3)[C@@H]2C1 | 6.88
102 | Cc1nccn1CCCC(=O)N1CCC2(CCC(=O)N(C(C)C)C2)CC1 | -10.8
103 | Cc1cccc(CN2CC[C@@H]3[C@@H]2CCN3C(=O)c2cnoc2C)n1 | -21.1
104 | CCc1ccc(CCC(=O)N2CCOCC2c2ncon2)cc1 (configuration not stated) | -3.78
105 | CCOc1ccc(Cl)cc1C(C(=O)O)N1CCOCC1 (configuration not stated) | -0.924
106 | CN(CC1Cc2ccccc2CN1C)c1nc(N)nc2c1CCNCC2 (configuration not stated) | 0.0642
107 | Cn1nc(C2CCN(C(=O)c3cnccn3)C2)cc1CCO (configuration not stated) | 9.95
108 | Cc1cn2c(n1)C(CNCC1=Cc3ccccc3OC1)CCC2 (configuration not stated) | 27.7
109 | COc1ccc(-c2c[nH]c([C@@H]3COCCN3)n2)cc1 | -4.84
110 | CCN1CCC2(CCN(Cc3nccs3)CC2)C1=O | -0.311
111 | CC(=O)N1CCC[C@@H](NCc2c[nH]c3ccccc23)[C@@H]1c1ccc(C)s1 | -39
112 | CC(C)(C)CCN1CCN(c2snc(Cl)c2C#N)CC1 | 38.1
